The values that follow come from ChEMBL document CHEMBL4609999, “Novel alkoxyamide-based histone deacetylase inhibitors reverse cisplatin resistance in chemoresistant cancer cells” (Bioorg Med Chem, 2020).

Structures are written as SMILES. The source made the active and inactive calls. The rule behind the calls is not given here.

The target in one experiment is T1, Histone deacetylase 8 (Homo sapiens, UniProt Q9BY41).
T1 sequence (Q9BY41 whole entry): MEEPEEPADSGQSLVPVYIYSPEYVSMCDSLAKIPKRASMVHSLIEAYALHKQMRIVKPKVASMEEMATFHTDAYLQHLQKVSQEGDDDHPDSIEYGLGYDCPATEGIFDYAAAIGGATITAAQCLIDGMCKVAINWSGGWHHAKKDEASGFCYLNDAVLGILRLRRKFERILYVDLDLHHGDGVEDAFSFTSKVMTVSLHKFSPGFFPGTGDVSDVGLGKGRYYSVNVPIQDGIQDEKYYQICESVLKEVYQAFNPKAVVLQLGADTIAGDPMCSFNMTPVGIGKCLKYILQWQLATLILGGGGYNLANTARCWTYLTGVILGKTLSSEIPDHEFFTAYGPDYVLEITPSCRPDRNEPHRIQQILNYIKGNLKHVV
The experiment can be described thus: Inhibition of recombinant human HDAC8.

The target in experiment [1] is T2, Protein deacetylase HDAC6 (Homo sapiens, UniProt Q9UBN7).
T2 sequence (Q9UBN7 whole entry): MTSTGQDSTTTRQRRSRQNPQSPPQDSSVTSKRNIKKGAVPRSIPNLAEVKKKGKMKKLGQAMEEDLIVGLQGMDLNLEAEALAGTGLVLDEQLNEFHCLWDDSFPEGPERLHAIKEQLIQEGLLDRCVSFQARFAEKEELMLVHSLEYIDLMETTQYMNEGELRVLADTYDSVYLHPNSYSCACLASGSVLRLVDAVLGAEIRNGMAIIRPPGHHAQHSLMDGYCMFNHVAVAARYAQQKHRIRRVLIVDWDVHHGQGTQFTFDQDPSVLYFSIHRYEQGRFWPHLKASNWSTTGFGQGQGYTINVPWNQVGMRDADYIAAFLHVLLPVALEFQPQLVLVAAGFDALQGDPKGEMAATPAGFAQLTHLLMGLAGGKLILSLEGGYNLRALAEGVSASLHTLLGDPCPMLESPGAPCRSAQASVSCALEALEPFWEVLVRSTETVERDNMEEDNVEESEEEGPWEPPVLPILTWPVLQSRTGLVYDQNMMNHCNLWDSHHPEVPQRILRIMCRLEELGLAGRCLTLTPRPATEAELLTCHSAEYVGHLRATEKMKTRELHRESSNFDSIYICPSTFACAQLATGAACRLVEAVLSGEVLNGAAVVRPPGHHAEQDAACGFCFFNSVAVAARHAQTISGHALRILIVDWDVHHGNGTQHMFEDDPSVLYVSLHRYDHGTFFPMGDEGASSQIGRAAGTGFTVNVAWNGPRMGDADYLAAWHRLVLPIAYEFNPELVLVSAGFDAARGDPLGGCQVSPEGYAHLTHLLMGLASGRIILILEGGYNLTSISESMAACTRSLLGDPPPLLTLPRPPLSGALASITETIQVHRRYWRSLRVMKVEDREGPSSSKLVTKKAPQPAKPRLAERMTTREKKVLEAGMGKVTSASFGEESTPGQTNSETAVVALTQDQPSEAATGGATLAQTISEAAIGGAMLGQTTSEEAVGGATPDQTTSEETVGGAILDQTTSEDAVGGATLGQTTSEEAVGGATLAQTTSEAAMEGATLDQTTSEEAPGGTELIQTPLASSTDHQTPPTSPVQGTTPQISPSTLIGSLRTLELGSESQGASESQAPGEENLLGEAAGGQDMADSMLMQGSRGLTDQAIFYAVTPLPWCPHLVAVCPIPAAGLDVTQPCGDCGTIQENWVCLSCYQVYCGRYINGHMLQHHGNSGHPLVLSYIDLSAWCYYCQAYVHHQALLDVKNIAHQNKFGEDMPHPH
In words: Inhibition of recombinant human HDAC6.

The next experiment has as its target Histone deacetylase 4 (Homo sapiens, UniProt P56524). The experiment can be described thus: Inhibition of recombinant human HDAC4.
The next experiment deals with Histone deacetylase 2 (Homo sapiens, UniProt Q92769). In words: Inhibition of recombinant human HDAC2.
Experiment [2] deals with Histone deacetylase. The experiment can be described thus: Inhibition of HDAC in human A2780 cells. Type of experiment: cell-based.
In another experiment the test system is A2780. The experiment can be described thus: Cytotoxicity against human A2780 cells assessed as reduction in cell viability by MTT assay. It counts as functional, cell-based.
The target in experiment [3] is Histone deacetylase. The experiment can be described thus: Inhibition of HDAC in human Cal27 cells. It counts as cell-based. The note with it: cal-27.
Experiment [4] relates to CAL-27. In words: Cytotoxicity against human CAL27 cells assessed as reduction in cell viability by MTT assay. It counts as functional, cell-based.
The target in experiment [5] is T3, Protein deacetylase HDAC6 (Homo sapiens) (UniProt Q9UBN7).
T3 sequence (whole entry): T2 sequence (Q9UBN7 whole entry)
In words: Inhibition of HDAC6 in human CAL27 cells assessed as increase in acetylated alpha-tubulin at 5 uM incubated for 24 hrs by immunoblot analysis. Type of experiment: cell-based. The note with it: CAL-27. The gist of the method: (§1)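 Cal27 and Cal27CisR cells incubated 24 h with vehicle or with inhibitor at 1.5, 3 or 5 µM. Western blot for α-tubulin, acetyl-α-tubulin and acetyl-histone H3.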

The target of experiment [6] is T4, Class 1 histone deacetylase (Homo sapiens) (UniProt Q13547+O15379+Q92769+Q9BY41). In words: Inhibition of class 1 histone deacetylase in human CAL27 cells assessed as increase in H3 histone acetylation at 5 uM incubated for 24 hrs by immunoblot analysis. It counts as cell-based. The note with it: CAL-27. An outline of the steps:
as §1

Experiment [7] deals with CAL-27. The experiment can be described thus: Potentiation of cisplatin-induced cytotoxicity against human CAL27 cells assessed as shift factor by measuring ratio of cisplatin IC50 to cisplatin IC50 in presence of compound at 1.4 uM incubated for 72 hrs followed by cisplatin addition and measured after 72 hrs by MTT assay. Type of experiment: functional. An outline of the steps:
(§2)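 MTT shift assay. Cal27 cells received HDACi at 0.2, 0.4 or 1.4 µM; Cal27CisR cells received 0.8 or 6 µM. Cells were incubated 72 h with a cisplatin range. Shift factor = cisplatin IC50 alone / cisplatin IC50 with HDACi, significance by t-test (p<0.05). Pooled mean of ≥3 experiments, each in triplicate.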

A short description of experiment [8]: Potentiation of cisplatin-induced cytotoxicity against human Cal27CisR cells assessed as shift factor by measuring ratio of cisplatin IC50 to cisplatin IC50 in presence of compound at 6 uM incubated for 72 hrs followed by cisplatin addition and measured after 72 hrs by MTT assay. Type of experiment: functional. An outline of the steps: as §2
The test system of experiment [9] is CAL-27. The experiment can be described thus: Induction of apoptosis in human CAL27 cells assessed as increase in caspase 3/7 activation at 2.8 uM incubated for 24 hrs by Hoechst 33342 staining based fluorescence assay. Type of experiment: functional, cell-based.
Experiment [10] deals with CAL-27. The experiment can be described thus: Potentiation of cisplatin-induced apoptosis in human CAL27 cells assessed as increase in caspase 3/7 activation at 2.8 uM incubated for 24 hrs followed by cisplatin addition by Hoechst 33342 staining based fluorescence assay. Type of experiment: functional, cell-based. An outline of the steps:
(§3)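 Cal27 cells pretreated with HDACi at 0.4, 0.8 or 2.8 µM, then 24 h more with 3 µM cisplatin. Cal27CisR cells pretreated at 0.8 or 8 µM, then 24 h with 25 µM cisplatin. 100 µM cisplatin as positive control. Active caspase 3/7 imaged by green fluorescence, nuclei counterstained with Hoechst 33342 (blue).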

The species named for experiment [11] is Homo sapiens. The experiment can be described thus: Induction of apoptosis in human Cal27CisR cells assessed as increase in caspase 3/7 activation at 8 uM incubated for 24 hrs by Hoechst 33342 staining based fluorescence assay. Type of experiment: functional, cell-based.
Experiment [12] is filed under the species Homo sapiens. The experiment can be described thus: Potentiation of cisplatin-induced apoptosis in human Cal27CisR cells assessed as increase in caspase 3/7 activation at 8 uM incubated for 24 hrs followed by cisplatin addition by Hoechst 33342 staining based fluorescence assay. It counts as functional, cell-based. The gist of the method: as §3
Experiment [13] deals with T3, Protein deacetylase HDAC6 (Homo sapiens). In words: Inhibition of HDAC6 in human Cal27CisR cells assessed as increase in acetylated alpha-tubulin at 5 uM incubated for 24 hrs by immunoblot analysis. It counts as cell-based. The gist of the method: as §1
Experiment [14] deals with T4, Class 1 histone deacetylase (Homo sapiens). In words: Inhibition of class 1 histone deacetylase in human Cal27CisR cells assessed as increase in H3 histone acetylation at 5 uM incubated for 24 hrs by immunoblot analysis. It counts as cell-based. The gist of the method: as §1

Histone deacetylase 2, sequence (Q92769 whole entry): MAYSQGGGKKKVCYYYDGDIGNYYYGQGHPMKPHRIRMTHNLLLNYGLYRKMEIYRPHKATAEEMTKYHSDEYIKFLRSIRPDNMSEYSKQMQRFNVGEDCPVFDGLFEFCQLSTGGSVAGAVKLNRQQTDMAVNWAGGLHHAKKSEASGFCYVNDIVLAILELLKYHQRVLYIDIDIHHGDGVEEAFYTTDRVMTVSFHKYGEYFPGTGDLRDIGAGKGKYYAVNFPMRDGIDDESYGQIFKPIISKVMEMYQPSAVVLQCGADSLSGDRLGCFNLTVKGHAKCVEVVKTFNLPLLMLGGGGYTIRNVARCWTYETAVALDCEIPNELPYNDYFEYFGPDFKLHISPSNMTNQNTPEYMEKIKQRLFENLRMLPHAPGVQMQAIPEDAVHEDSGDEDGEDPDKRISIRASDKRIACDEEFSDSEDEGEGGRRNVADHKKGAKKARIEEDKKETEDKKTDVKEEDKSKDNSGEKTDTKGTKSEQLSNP
Histone deacetylase 4, sequence (P56524 whole entry): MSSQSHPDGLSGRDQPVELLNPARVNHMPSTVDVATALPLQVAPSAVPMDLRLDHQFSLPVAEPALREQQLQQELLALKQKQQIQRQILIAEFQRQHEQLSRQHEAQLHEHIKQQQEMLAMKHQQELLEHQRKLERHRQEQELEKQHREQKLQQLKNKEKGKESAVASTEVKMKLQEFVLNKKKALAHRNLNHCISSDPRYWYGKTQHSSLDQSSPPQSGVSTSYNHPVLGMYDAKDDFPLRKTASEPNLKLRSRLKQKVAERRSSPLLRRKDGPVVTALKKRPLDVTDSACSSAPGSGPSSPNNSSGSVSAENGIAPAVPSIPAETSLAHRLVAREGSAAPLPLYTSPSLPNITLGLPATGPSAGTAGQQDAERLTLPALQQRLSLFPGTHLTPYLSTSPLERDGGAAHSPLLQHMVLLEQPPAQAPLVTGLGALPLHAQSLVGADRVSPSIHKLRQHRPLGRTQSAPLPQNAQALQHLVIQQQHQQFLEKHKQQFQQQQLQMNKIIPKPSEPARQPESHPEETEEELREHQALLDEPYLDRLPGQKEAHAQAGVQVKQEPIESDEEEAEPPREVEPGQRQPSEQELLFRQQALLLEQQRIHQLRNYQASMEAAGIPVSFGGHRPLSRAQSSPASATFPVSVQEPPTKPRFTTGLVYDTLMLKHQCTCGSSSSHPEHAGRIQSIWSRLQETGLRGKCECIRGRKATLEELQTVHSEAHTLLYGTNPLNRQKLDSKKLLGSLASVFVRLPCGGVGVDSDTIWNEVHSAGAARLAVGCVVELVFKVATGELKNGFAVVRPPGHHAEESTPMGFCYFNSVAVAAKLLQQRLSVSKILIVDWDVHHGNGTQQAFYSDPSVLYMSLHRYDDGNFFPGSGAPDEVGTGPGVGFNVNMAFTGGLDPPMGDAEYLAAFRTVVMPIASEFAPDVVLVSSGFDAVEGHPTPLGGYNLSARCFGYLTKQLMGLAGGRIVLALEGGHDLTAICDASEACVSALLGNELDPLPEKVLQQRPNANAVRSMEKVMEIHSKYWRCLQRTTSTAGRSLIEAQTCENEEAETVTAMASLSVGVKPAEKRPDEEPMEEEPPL

For `COc1cc(C(=O)NOCCCCCC(=O)NO)cc(OC)c1OC`, the Ki worked out at 6.4 µM on Histone deacetylase 8, 0.06 µM in [1], 93.1 µM on Histone deacetylase 4 and 0.09 µM at Histone deacetylase 2. The half-inhibitory concentration (IC50) at Histone deacetylase [2] turned out to be 1.18 µM; in the experiment with A2780, 13.8 µM; at Histone deacetylase [3], 1.48 µM; with CAL-27 [4], 3.07 µM. The inhibition entry in experiment [5], in experiment [6], in [13] and in experiment [14] was “Active” each time. In addition, the PF was 1.95 in the experiment with CAL-27 [7] and 7.73 in experiment [8]. Also, the result in the experiment on CAL-27 [9], in the experiment with CAL-27 [10], in the experiment filed under Homo sapiens [11] and in the experiment filed under Homo sapiens [12] was Active.
